Reference: ChEMBL document CHEMBL4689842, “EUbOPEN Chemogenomics Library wave 1” (2021)

Test system: U2OS
Test: Multiplex assay against U2OS
Type: toxicity, cell-based
Settings: human
Outline: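 With compound added, live cells were imaged on a CQ1 microscope at 37°C and 5% CO2; staining with Hoechst33342, BioTracker Green Microtubule Cytoskeleton Dye, MitoTracker Red and Annexin V Alexa Fluor 680 had been done at seeding. The CellPathfinder machine-learning gating scheme split cells into Hoechst high-intensity objects or normal cells, normal cells into healthy, pyknosed or fragmented nuclei, and pyknosed cells into mitotic or apoptotic. The tubulin, mitochondrial-mass and membrane-permeability phenotypes are per cents of healthy-nucleus cells.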

[1] = 12 h, 1 µM, compound concentration 1 uM, replicate 1
[2] = 12 h, 1 µM, compound concentration 1 uM, replicate 2
[3] = 12 h, 10 µM, compound concentration 10 uM, replicate 1
[4] = 12 h, 10 µM, compound concentration 10 uM, replicate 2
[5] = 24 h, 1 µM, compound concentration 1 uM, replicate 1
[6] = 24 h, 1 µM, compound concentration 1 uM, replicate 2
[7] = 24 h, 10 µM, compound concentration 10 uM, replicate 1
[8] = 24 h, 10 µM, compound concentration 10 uM, replicate 2
[9] = 48 h, 1 µM, compound concentration 1 uM, replicate 1
[10] = 48 h, 1 µM, compound concentration 1 uM, replicate 2
[11] = 48 h, 10 µM, compound concentration 10 uM, replicate 1
[12] = 48 h, 10 µM, compound concentration 10 uM, replicate 2

In the case of `Cl.N#Cc1ccc2[nH]cc(CCCCN3CCN(c4ccc5oc(C(N)=O)cc5c4)CC3)c2c1` [VILAZODONE HYDROCHLORIDE], the “Population Apoptotic (%)” value [1] is reported as 42%, the “Population Fragmented Nuclei (%)” value [1] is reported as 17% and the “Population Healthy Nuclei (%)” value [1] is reported as 65%. For the same compound, the “Population Hoechst High Intensity Objects (%)” value [1] was 9%, the “Population Membrane Permeable-Phenotype (%)” value [1] was 4% and the “Population Mitochondria Different-Phenotype (%)” value [1] was 28%. The “Population Mitotic Cells (%)” value [1] was 57%, the “Population Normal (%)” value [1] was 90% and the “Population Pyknosed Nuclei (%)” value [1] was 17%. For the same compound, the “Population Tubulin-Different-Phenotype (%)” value [1] was 29%, the “Total Cell Count” value [1] was 129 and the “Population Apoptotic (%)” value [2] was 27%. For the same compound, the “Population Fragmented Nuclei (%)” value [2] was 14%, the “Population Healthy Nuclei (%)” value [2] was 70% and the “Population Hoechst High Intensity Objects (%)” value [2] was 2%. The “Population Membrane Permeable-Phenotype (%)” value [2] was 6%, the “Population Mitochondria Different-Phenotype (%)” value [2] was 30% and the “Population Mitotic Cells (%)” value [2] was 72%. The “Population Normal (%)” value [2] was 97%, the “Population Pyknosed Nuclei (%)” value [2] was 15% and the “Population Tubulin-Different-Phenotype (%)” value [2] was 18%. For the same compound, the “Total Cell Count” value [2] was 50, the “Population Apoptotic (%)” value [3] was 39% and the “Population Fragmented Nuclei (%)” value [3] was 29%. For the same compound, the “Population Healthy Nuclei (%)” value [3] was 12%, the “Population Hoechst High Intensity Objects (%)” value [3] was 18% and the “Population Membrane Permeable-Phenotype (%)” value [3] was 42%. The “Population Mitochondria Different-Phenotype (%)” value [3] was 89%, the “Population Mitotic Cells (%)” value [3] was 60% and the “Population Normal (%)” value [3] was 81%. The “Population Pyknosed Nuclei (%)” value [3] was 58%, the “Population Tubulin-Different-Phenotype (%)” value [3] was 100% and the “Total Cell Count” value [3] was 120. For the same compound, the “Population Apoptotic (%)” value [4] was 67%, the “Population Fragmented Nuclei (%)” value [4] was 20% and the “Population Healthy Nuclei (%)” value [4] was 14%. The “Population Hoechst High Intensity Objects (%)” value [4] was 10%, the “Population Membrane Permeable-Phenotype (%)” value [4] was 38% and the “Population Mitochondria Different-Phenotype (%)” value [4] was 46%. For the same compound, the “Population Mitotic Cells (%)” value [4] was 32%, the “Population Normal (%)” value [4] was 89% and the “Population Pyknosed Nuclei (%)” value [4] was 64%. The “Population Tubulin-Different-Phenotype (%)” value [4] was 92%, the “Total Cell Count” value [4] was 72 and the “Population Apoptotic (%)” value [5] was 56%. The “Population Fragmented Nuclei (%)” value [5] was 16%, the “Population Healthy Nuclei (%)” value [5] was 71% and the “Population Hoechst High Intensity Objects (%)” value [5] was 7%. For the same compound, the “Population Membrane Permeable-Phenotype (%)” value [5] was 2%, the “Population Mitochondria Different-Phenotype (%)” value [5] was 26% and the “Population Mitotic Cells (%)” value [5] was 43%. The “Population Normal (%)” value [5] was 92%, the “Population Pyknosed Nuclei (%)” value [5] was 12% and the “Population Tubulin-Different-Phenotype (%)” value [5] was 21%. For the same compound, the “Total Cell Count” value [5] was 120, the “Population Apoptotic (%)” value [6] was 60% and the “Population Fragmented Nuclei (%)” value [6] was 15%. For the same compound, the “Population Healthy Nuclei (%)” value [6] was 78%, the “Population Hoechst High Intensity Objects (%)” value [6] was 1% and the “Population Membrane Permeable-Phenotype (%)” value [6] was 3%. The “Population Mitochondria Different-Phenotype (%)” value [6] was 19%, the “Population Mitotic Cells (%)” value [6] was 40% and the “Population Normal (%)” value [6] was 98%. For the same compound, the “Population Pyknosed Nuclei (%)” value [6] was 6%, the “Population Tubulin-Different-Phenotype (%)” value [6] was 18% and the “Total Cell Count” value [6] was 54. The “Population Apoptotic (%)” value [7] was 61%, the “Population Fragmented Nuclei (%)” value [7] was 26% and the “Population Membrane Permeable-Phenotype (%)” value [7] was 53%. For the same compound, the “Population Mitochondria Different-Phenotype (%)” value [7] was 86%, the “Population Mitotic Cells (%)” value [7] was 38% and the “Population Pyknosed Nuclei (%)” value [7] was 64%. For the same compound, the “Population Tubulin-Different-Phenotype (%)” value [7] was 93%, the “Total Cell Count” value [7] was 135 and the “Population Apoptotic (%)” value [8] was 75%. The “Population Fragmented Nuclei (%)” value [8] was 31%, the “Population Healthy Nuclei (%)” value [8] was 9% and the “Population Hoechst High Intensity Objects (%)” value [8] was 18%. For the same compound, the “Population Membrane Permeable-Phenotype (%)” value [8] was 30%, the “Population Mitochondria Different-Phenotype (%)” value [8] was 90% and the “Population Mitotic Cells (%)” value [8] was 24%. The “Population Normal (%)” value [8] was 81%, the “Population Pyknosed Nuclei (%)” value [8] was 59% and the “Population Tubulin-Different-Phenotype (%)” value [8] was 90%. For the same compound, the “Total Cell Count” value [8] was 79, the “Population Apoptotic (%)” value [9] was 38% and the “Population Fragmented Nuclei (%)” value [9] was 10%. For the same compound, the “Population Healthy Nuclei (%)” value [9] was 76%, the “Population Hoechst High Intensity Objects (%)” value [9] was 6% and the “Population Membrane Permeable-Phenotype (%)” value [9] was 8%. The “Population Mitochondria Different-Phenotype (%)” value [9] was 10%, the “Population Mitotic Cells (%)” value [9] was 61% and the “Population Normal (%)” value [9] was 93%. For the same compound, the “Population Pyknosed Nuclei (%)” value [9] was 12%, the “Population Tubulin-Different-Phenotype (%)” value [9] was 16% and the “Total Cell Count” value [9] was 121. The “Population Apoptotic (%)” value [10] was 40%, the “Population Fragmented Nuclei (%)” value [10] was 12% and the “Population Healthy Nuclei (%)” value [10] was 82%. For the same compound, the “Population Hoechst High Intensity Objects (%)” value [10] was 2%, the “Population Membrane Permeable-Phenotype (%)” value [10] was 9% and the “Population Mitochondria Different-Phenotype (%)” value [10] was 9%. For the same compound, the “Population Mitotic Cells (%)” value [10] was 60%, the “Population Normal (%)” value [10] was 97% and the “Population Pyknosed Nuclei (%)” value [10] was 4%. For the same compound, the “Population Tubulin-Different-Phenotype (%)” value [10] was 11%, the “Total Cell Count” value [10] was 49 and the “Population Apoptotic (%)” value [11] was 91%. The “Population Fragmented Nuclei (%)” value [11] was 35%, the “Population Healthy Nuclei (%)” value [11] was 7% and the “Population Hoechst High Intensity Objects (%)” value [11] was 21%. For the same compound, the “Population Membrane Permeable-Phenotype (%)” value [11] was 87%, the “Population Mitochondria Different-Phenotype (%)” value [11] was 100% and the “Population Mitotic Cells (%)” value [11] was 8%. The “Population Normal (%)” value [11] was 78%, the “Population Pyknosed Nuclei (%)” value [11] was 56% and the “Population Tubulin-Different-Phenotype (%)” value [11] was 100%. The “Total Cell Count” value [11] was 174, the “Population Apoptotic (%)” value [12] was 89% and the “Population Fragmented Nuclei (%)” value [12] was 25%. For the same compound, the “Population Healthy Nuclei (%)” value [12] was 5%, the “Population Hoechst High Intensity Objects (%)” value [12] was 25% and the “Population Membrane Permeable-Phenotype (%)” value [12] was 75%. For the same compound, the “Population Mitotic Cells (%)” value [12] was 10%, the “Population Normal (%)” value [12] was 74% and the “Population Pyknosed Nuclei (%)” value [12] was 68%. For the same compound, the “Total Cell Count” value [12] was 120.
